Assays:
Type in all cases: functional
CAKI-1 = experiment: Antitumor activity against human Caki1 cells after 48 hrs by SRB assay; conditions: CAKI-1, 48 h
Summary of the method: (§1)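 NCI in vitro human tumor cell line screen. Cells were exposed continuously to compound for 48 h at five concentration levels (100, 10, 1.0, 0.1 and 0.01). Growth was estimated by sulforhodamine B protein staining. GI50 is the concentration giving a 50% reduction in net protein increase relative to control cells over the incubation.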

A498 = experiment: Antitumor activity against human A498 cells after 48 hrs by SRB assay; conditions: A498, 48 h; summary of the method: as §1
786-0 = experiment: Antitumor activity against human 786-0 cells after 48 hrs by SRB assay; conditions: 786-0, 48 h; summary of the method: as §1
SK-OV-3 = experiment: Antitumor activity against human SKOV3 cells after 48 hrs by SRB assay; conditions: SK-OV-3, 48 h; summary of the method: as §1
OVCAR-8 = experiment: Antitumor activity against human OVCAR8 cells after 48 hrs by SRB assay; conditions: OVCAR-8, 48 h; summary of the method: as §1
OVCAR-4 = experiment: Antitumor activity against human OVCAR4 cells after 48 hrs by SRB assay; conditions: OVCAR-4, 48 h; summary of the method: as §1
OVCAR-3 = experiment: Antitumor activity against human OVCAR-3 cells after 48 hrs by SRB assay; conditions: OVCAR-3, 48 h; summary of the method: as §1
IGROV-1 = experiment: Antitumor activity against human IGROV1 cells after 48 hrs by SRB assay; conditions: IGROV-1, 48 h; summary of the method: as §1
U-251 = experiment: Antitumor activity against human U251 cells after 48 hrs by SRB assay; conditions: U-251, 48 h
Summary of the method: (§2)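 NCI in vitro human tumor cell line screen. Continuous 48 h drug exposure at five concentrations (100, 10, 1.0, 0.1 and 0.01 µM). Cell growth estimated by sulforhodamine B protein staining. GI50 defined as the concentration giving 50% reduction in net protein increase versus control cells over the incubation.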

SF-539 = experiment: Antitumor activity against human SF539 cells after 48 hrs by SRB assay; conditions: SF-539, 48 h; summary of the method: as §1
ACHN = experiment: Antitumor activity against human ACHN cells after 48 hrs by SRB assay; summary of the method: as §1
SF-295 = experiment: Antitumor activity against human SF295 cells after 48 hrs by SRB assay; conditions: SF-295, 48 h; summary of the method: as §1
SF-268 = experiment: Antitumor activity against human SF268 cells after 48 hrs by SRB assay; conditions: SF-268, 48 h; summary of the method: as §1
SW-620 = experiment: Antitumor activity against human SW620 cells after 48 hrs by SRB assay; conditions: SW-620, 48 h; summary of the method: as §2
KM12 = experiment: Antitumor activity against human KM12 cells after 48 hrs by SRB assay; conditions: KM12, 48 h; summary of the method: as §1
HCT-15 = experiment: Antitumor activity against human HCT15 cells after 48 hrs by SRB assay; conditions: HCT-15, 48 h; summary of the method: as §1
HCT-116 = experiment: Antitumor activity against human HCT116 cells after 48 hrs by SRB assay; conditions: HCT-116, 48 h; summary of the method: as §1
HCC 2998 = experiment: Antitumor activity against human HCC2998 cells after 48 hrs by SRB assay; conditions: HCC 2998, 48 h; summary of the method: as §1
COLO 205 = experiment: Antitumor activity against human COLO205 cells after 48 hrs by SRB assay; conditions: COLO 205, 48 h; summary of the method: as §1
NCI-H522 = experiment: Antitumor activity against human NCI-H522 cells after 48 hrs by SRB assay; conditions: NCI-H522, 48 h; summary of the method: as §1
NCI-H460 = experiment: Antitumor activity against human NCI-H460 cells after 48 hrs by SRB assay; conditions: NCI-H460, 48 h; summary of the method: as §1
NCI-H322M = experiment: Antitumor activity against human NCI-H322M cells after 48 hrs by SRB assay; summary of the method: as §1
NCI-H23 = experiment: Antitumor activity against human NCI-H23 cells after 48 hrs by SRB assay; conditions: NCI-H23, 48 h; summary of the method: as §1
NCI-H226 = experiment: Antitumor activity against human NCI-H226 cells after 48 hrs by SRB assay; conditions: NCI-H226, 48 h; summary of the method: as §1
HOP-92 = experiment: Antitumor activity against human HOP92 cells after 48 hrs by SRB assay; conditions: HOP-92, 48 h; summary of the method: as §1
A549 = experiment: Antitumor activity against human A549 cells after 48 hrs by SRB assay; conditions: A549, 48 h; summary of the method: as §1
SR = experiment: Antitumor activity against human SR cells after 48 hrs by SRB assay; summary of the method: as §1
MOLT-4 = experiment: Antitumor activity against human MOLT4 cells after 48 hrs by SRB assay; conditions: MOLT-4, 48 h; summary of the method: as §1
K562 = experiment: Antitumor activity against human K562 cells after 48 hrs by SRB assay; conditions: K562, 48 h; summary of the method: as §1
HL-60(TB) = experiment: Antitumor activity against human HL-60(TB) cells after 48 hrs by SRB assay; conditions: HL-60, 48 h; summary of the method: as §1
CCRF-CEM = experiment: Antitumor activity against human CCRF-CEM cells after 48 hrs by SRB assay; summary of the method: as §1
UO-31 = experiment: Antitumor activity against human UO31 cells after 48 hrs by SRB assay; conditions: UO-31, 48 h; summary of the method: as §2
PC-3 = experiment: Antitumor activity against human PC3 cells after 48 hrs by SRB assay; conditions: PC-3, 48 h; summary of the method: as §1
DU-145 = experiment: Antitumor activity against human DU145 cells after 48 hrs by SRB assay; conditions: DU-145, 48 h; summary of the method: as §1
[1] = Antitumor activity against human Hs 578T cells after 48 hrs by SRB assay; summary of the method: as §1
MDA-MB-435 = experiment: Antitumor activity against human MDA-MB-435 cells after 48 hrs by SRB assay; conditions: MDA-MB-435, 48 h; summary of the method: as §1
BT-549 = experiment: Antitumor activity against human BT549 cells after 48 hrs by SRB assay; conditions: BT-549, 48 h; summary of the method: as §1
T47D = experiment: Antitumor activity against human T47D cells after 48 hrs by SRB assay; summary of the method: as §2
[2] = read-out: LC50 (the source's name)

Structure (SMILES): CSc1nc2c(c(=O)[nH]1)NC1=C(C(=O)c3ccccc31)C(c1ccccc1)N2 (stereo unspecified)
- GI50 (CAKI-1): 2.18 µM
- LC50 (CAKI-1): > 100 µM
- GI50 (A498): 2 µM
- LC50 (A498): > 100 µM
- GI50 (786-0): 6.44 µM
- CC50 (786-0; [2]): > 100 µM
- GI50 (SK-OV-3): 7.65 µM
- LC50 (concentration killing 50% of cells) (SK-OV-3): > 100 µM
- GI50 (OVCAR-8): 19.1 µM
- LC50 (concentration causing 50% net cell kill) (OVCAR-8): > 100 µM
- GI50 (OVCAR-4): 5.62 µM
- CC50 (OVCAR-4; [2]): > 100 µM
- GI50 (OVCAR-3): 2.12 µM
- CC50 (OVCAR-3; [2]): 46.4 µM
- GI50 (IGROV-1): 4.54 µM
- CC50 (IGROV-1; [2]): > 100 µM
- GI50 (U-251): 3.52 µM
- CC50 (U-251; [2]): > 100 µM
- GI50 (SF-539): 2.84 µM
- LC50 (concentration killing 50% of cells) (SF-539): > 100 µM
- GI50 (ACHN): 3.73 µM
- CC50 (ACHN; [2]): > 100 µM
- GI50 (SF-295): 1.91 µM
- CC50 (SF-295; [2]): > 100 µM
- GI50 (SF-268): 4.55 µM
- CC50 (SF-268; [2]): > 100 µM
- GI50 (SW-620): 2.92 µM
- LC50 (SW-620): > 100 µM
- GI50 (KM12): 2.27 µM
- CC50 (KM12; [2]): > 100 µM
- GI50 (HCT-15): 2.8 µM
- LC50 (concentration killing 50% of starting cells) (HCT-15): > 100 µM
- GI50 (HCT-116): 4.21 µM
- LC50 (50% lethal concentration) (HCT-116): > 100 µM
- GI50 (HCC 2998): 6.75 µM
- CC50 (HCC 2998; [2]): > 100 µM
- GI50 (COLO 205): 3.53 µM
- CC50 (COLO 205; [2]): > 100 µM
- GI50 (NCI-H522): 1.41 µM
- CC50 (NCI-H522; [2]): > 100 µM
- GI50 (NCI-H460): 3.16 µM
- CC50 (NCI-H460; [2]): > 100 µM
- GI50 (NCI-H322M): 13.5 µM
- CC50 (NCI-H322M; [2]): > 100 µM
- GI50 (NCI-H23): 5.82 µM
- LC50 (NCI-H23): > 100 µM
- GI50 (NCI-H226): 4.2 µM
- LC50 (NCI-H226): > 100 µM
- GI50 (HOP-92): 12 µM
- LC50 (HOP-92): > 100 µM
- GI50 (A549): 6.98 µM
- CC50 (A549; [2]): > 100 µM
- GI50 (SR): 1.51 µM
- LC50 (concentration killing 50% of cells) (SR): > 100 µM
- GI50 (MOLT-4): 5.24 µM
- LC50 (MOLT-4): > 100 µM
- GI50 (K562): 1.27 µM
- LC50 (K562): > 100 µM
- GI50 (HL-60(TB)): 2.51 µM
- LC50 (HL-60(TB)): > 100 µM
- GI50 (CCRF-CEM): 5.92 µM
- CC50 (CCRF-CEM; [2]): > 100 µM
- GI50 (UO-31): 5.23 µM
- CC50 (UO-31; [2]): > 100 µM
- GI50 (PC-3): 3.64 µM
- CC50 (PC-3; [2]): > 100 µM
- GI50 (DU-145): 13.4 µM
- CC50 (DU-145; [2]): > 100 µM
- GI50 [1]: 2.1 µM
- CC50 [1, 2]: > 100 µM
- GI50 (MDA-MB-435): 0.49 µM
- LC50 (MDA-MB-435): > 100 µM
- GI50 (BT-549): 5.35 µM
- CC50 (BT-549; [2]): > 100 µM
- GI50 (T47D): 4.61 µM
- CC50 (T47D; [2]): > 100 µM

— ChEMBL document CHEMBL1151801, “Synthesis of new indeno[1,2-e]pyrimido[4,5-b][1,4]diazepine-5,11-diones as potential antitumor agents” (2008)
